How the values were obtained:
Cavia porcellus [1] = organism: Cavia porcellus; test: Tested for the force increase in guinea pig atria at 100 uM; assay type: functional; conditions: read-out: Inhibition
Outline: (§1)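 Guinea pig atria paced at 1 Hz, with developed tension recorded at a single test concentration (10, 30 or 100 µM). The increase is given as a percentage of the isoprenaline maximum.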

GH3 [2] = test: Tested for the increase in [Ca2+] uptake into rat pituitary growth hormone3 (GH3) cells at 10 uM; assay type: functional; conditions: read-out: Inhibition
Outline: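 Rat pituitary GH3 cells were depolarized with 50 mM K⁺ and ⁴⁵Ca²⁺ uptake was measured at a single 10 µM test concentration. Response is expressed relative to the maximal uptake produced by Bay K 8644.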

GH3 [3] = test: Tested for the increase in [Ca2+] uptake into rat pituitary growth hormone3 (GH3) cells; assay type: functional, cell-based
Outline: (§2)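 ⁴⁵Ca²⁺ uptake into rat pituitary GH3 cells depolarized with 50 mM K⁺, used as the measure of channel activation. EC50 is the test concentration producing 50% of the maximal uptake obtained with Bay K 8644.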

Cavia porcellus [4] = organism: Cavia porcellus; test: Tested for the force increase in guinea pig atria; assay type: functional
Outline: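 Inotropic activity was measured on guinea pig atria paced at 1 Hz. EC50 is the concentration that raises developed tension to 50% of the isoprenaline maximum.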

GH3 [5] = test: Tested for the 50% of the maximal [Ca2+] uptake produced by Bay K 8644 at 10 uM in rats; assay type: functional, Rattus norvegicus
GH3 [6] = test: Tested for 45 [Ca2+] uptake in rat pituitary growth hormone3 (GH3) cells; assay type: functional, cell-based; outline: as §2
Cavia porcellus [7] = organism: Cavia porcellus; test: Tested for the force value required to increase developed tension to 50% of the isoprenaline maximum at 0.3 uM; assay type: functional
GH3 [8] = test: Tested for the inhibition of [Ca2+] uptake into rat pituitary growth hormone3 (GH3) cells at 10 uM; assay type: functional
Cavia porcellus [9] = organism: Cavia porcellus; test: Tested for the force increase in guinea pig atria at 30 uM; assay type: functional; outline: as §1
Cavia porcellus [10] = organism: Cavia porcellus; test: Tested for the force value required to increase developed tension to 50% of the isoprenaline maximum at 10 uM; assay type: functional
GH3 [11] = test: Tested for the 50% of the maximal [Ca2+] uptake produced by Bay K 8644 at 1 uM in rats; assay type: functional, Rattus norvegicus
Cavia porcellus [12] = organism: Cavia porcellus; test: Tested for the force increase in guinea pig atria at 10 uM; assay type: functional; outline: as §1

Row | Structure (SMILES) | EC50 (Cavia porcellus [4]) [µM] | EC50 (GH3 [3]) [µM] | further results
1 | COC(=O)c1ccccc1C(=O)c1c(C)[nH]c(C)c1C(=O)OC | – | – | Atrial force increase (% of isoprenaline maximum) at 100 µM (Cavia porcellus [1]): 16%; Ca2+ uptake increase (% of Bay K 8644 maximum) at 10 µM (GH3 [2]): 0%
2 | COC(=O)c1c(C)[nH]c(C)c1C(=O)c1ccccc1C(F)(F)F | 4.84 | 4.3 | –
3 | COC(=O)c1c(C)[nH]c(C)c1C(=O)c1ccccc1OC | – | – | Atrial force increase (% of isoprenaline maximum) at 100 µM (Cavia porcellus [1]): 44%; Ca2+ uptake increase (% of Bay K 8644 maximum) at 10 µM (GH3 [2]): 0%
4 | COC(=O)c1c(C)[nH]c(C)c1C(=O)c1cccc(Cl)c1Cl | – | – | inhibition at 10 µM (GH3 [8]): 0%; inhibition at 30 µM (Cavia porcellus [9]): 18%
5 | COC(=O)c1c(C)[nH]c(C)c1C(=O)c1ccccc1I | 5.9 | 3.4 | –
6 | COC(=O)c1c(C)[nH]c(C)c1C(=O)c1ccc(Cl)cc1Cl | – | – | inhibition at 10 µM (Cavia porcellus [12]): 40%; Ca2+ uptake increase (% of Bay K 8644 maximum) at 10 µM (GH3 [2]): 0%
7 | COC(=O)c1c(C)[nH]c(C)c1C(=O)c1ccccc1[N+](=O)[O-] | – | – | Atrial force increase (% of isoprenaline maximum) at 100 µM (Cavia porcellus [1]): 17%; Ca2+ uptake increase (% of Bay K 8644 maximum) at 10 µM (GH3 [2]): 0%
8 | COC(=O)c1c(C(=O)c2ccccc2Cc2ccccc2)c[nH]c1C | 0.46 | 0.42 | –
9 | COC(=O)c1c(C)[nH]c(C)c1C(=O)c1ccccc1Br | 8.95 | 2.4 | –
10 | COC(=O)c1c(C)[nH]c(C)c1C(=O)c1cc(Cl)ccc1Cl | 3.98 | 0.6 | –
11 | COC(=O)c1c(C)[nH]c(C)c1C(=O)c1c(Cl)cccc1Cl | – | – | Atrial force increase (% of isoprenaline maximum) at 100 µM (Cavia porcellus [1]): 0%; Ca2+ uptake increase (% of Bay K 8644 maximum) at 10 µM (GH3 [2]): 0%
12 | COC(=O)c1c(C)[nH]c(C)c1C(=O)c1ccccc1F | 70 | 1.3 | –

Now from value to compound, other results behind:

Row | EC50 (Cavia porcellus [4]) [µM] | Structure (SMILES) | EC50 (GH3 [3]) [µM] | further results
13 | 2.1 | COC(=O)c1c[nH]cc1C(=O)c1ccccc1Cc1ccccc1 | 6.2 | –
14 | 9.47 | COC(=O)c1c(C)[nH]c(C)c1C(=O)c1ccccc1C | 3.6 | –
15 | 21.9 | COC(=O)c1c(C)[nH]c(C)c1C(=O)c1ccccc1 | 5.4 | –
16 | 0.049 | COC(=O)c1c(C)[nH]c(C)c1C(=O)c1ccccc1Cc1ccccc1 | – | Max (GH3 [5]): 383%; EC50 (GH3 [6]): 0.016 µM; Max (Cavia porcellus [7]): 105%
17 | 3.8 | COC(=O)c1c(C)[nH]c(C)c1C(=O)c1ccccc1OC(=O)c1ccccc1O | 0.5 | –
18 | 14 | COC(=O)c1c(C)[nH]c(C)c1C(=O)c1ccccc1Cl | 3.3 | –
19 | 1.95 | COC(=O)C1=C(C)NC(C)=C([N+](=O)[O-])C1c1ccccc1C(F)(F)F (centres undefined) | – | Max (Cavia porcellus [10]): 61%; EC50 (GH3 [6]): 0.015 µM; Max (GH3 [11]): 100%
20 | 0.144 | COC(=O)c1c[nH]c(C)c1C(=O)c1ccccc1Cc1ccccc1 | 0.089 | –

Source: ChEMBL document CHEMBL1127072, “Discovery and synthesis of methyl 2,5-dimethyl-4-[2- (phenylmethyl)benzoyl]-1H-pyrrole-3-carboxylate (FPL 64176) and analogues: the first examples of a new class of calcium channel activator” (J Med Chem, 1993)
